{"source": "ChEMBL document CHEMBL5036319", "about": "“Discovery of Novel Benzothiazepinones as Irreversible Covalent Glycogen Synthase Kinase 3β Inhibitors for the Treatment of Acute Promyelocytic Leukemia” (J Med Chem, 2021)", "key": {"[1]": {"assay": "Induction in caspase-mediated apoptosis in human NB-4 cells assessed as late apoptotic cells at 50 uM incubated for 24 hrs by Annexin V-FITC/propidium iodide staining based flow cytometry analysis (reference value: 1.06%)", "assay_type": "functional"}, "[2]": {"assay": "Induction in caspase-mediated apoptosis in human NB4-DR1 cells assessed as necrotic cells at 12.5 uM incubated for 24 hrs in presence of Z-VAD-FMK by Annexin V-FITC/propidium iodide staining based flow cytometry analysis (reference value: 0.223%)", "assay_type": "functional"}, "[3]": {"assay": "Induction in caspase-mediated apoptosis in human NB4-DR1 cells assessed as necrotic cells at 25 uM incubated for 24 hrs by Annexin V-FITC/propidium iodide staining based flow cytometry analysis (reference value: 0.19%)", "assay_type": "functional"}, "[4]": {"assay": "Induction in caspase-mediated apoptosis in human NB-4 cells assessed as necrotic cells at 50 uM incubated for 24 hrs in presence of Z-VAD-FMK by Annexin V-FITC/propidium iodide staining based flow cytometry analysis (reference value: 0.167%)", "assay_type": "functional"}, "[5]": {"assay": "Induction in caspase-mediated apoptosis in human NB4-DR1 cells assessed as viable cells at 25 uM incubated for 24 hrs by Annexin V-FITC/propidium iodide staining based flow cytometry analysis (reference value: 96.9%)", "assay_type": "functional", "conditions": "read-out: Activity"}, "[6]": {"assay": "Induction in caspase-mediated apoptosis in human NB-4 cells assessed as viable cells at 12.5 uM incubated for 24 hrs by Annexin V-FITC/propidium iodide staining based flow cytometry analysis (reference value: 96.6%)", "assay_type": "functional", "conditions": "read-out: Activity"}, "[7]": {"assay": "Induction in caspase-mediated apoptosis in human NB-4 cells assessed as viable cells at 50 uM incubated for 24 hrs by Annexin V-FITC/propidium iodide staining based flow cytometry analysis (reference value: 96.6%)", "assay_type": "functional", "conditions": "read-out: Activity"}, "[8]": {"assay": "Cytotoxicity against human L02 cells assessed as cell viability at 0 to 50 uM incubated for 24 hrs by CCK-8 assay relative to control", "assay_type": "cell-based", "conditions": "dose 0-50 µM, read-out: Activity", "summary_of_the_method": "(§1)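 HUVEC and LO2 normal cells were cultured in RPMI-1640 or DMEM with 10% FBS at 37 °C, 5% CO2, and seeded at 3 × 10^4 cells/well. They were exposed for 24 h to graded concentrations. CCK-8 incubation was 3 h at 37 °C, with A450 read and viability expressed versus untreated control. Three independent experiments, mean ± SEM.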"}, "[9]": {"assay": "Induction in caspase-mediated apoptosis in human NB4-DR1 cells assessed as late apoptotic cells at 12.5 uM incubated for 24 hrs in presence of Z-VAD-FMK by Annexin V-FITC/propidium iodide staining based flow cytometry analysis (reference value: 2.54%)", "assay_type": "functional"}, "[10]": {"test_system": "MOLT-4", "assay": "Cytotoxicity against human MOLT-4 cells assessed as reduction in cell viability measured after 24 hrs by CCK-8 assay", "assay_type": "functional, cell-based", "conditions": "MOLT-4, 24 h", "summary_of_the_method": "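Cells were grown in RPMI-1640 or high-glucose DMEM with 10% FBS at 37 °C, 5% CO2, and seeded at 3 × 10^4 cells/well. Exposure was 24 h across serial concentrations (0−1000 μM in the screen). […] Three independent experiments, mean ± SEM.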"}, "[11]": {"assay": "Cytotoxicity against HUVEC assessed as cell viability at 0 to 50 uM incubated for 24 hrs by CCK-8 assay relative to control", "assay_type": "cell-based", "conditions": "human, dose 0-50 µM, read-out: Activity", "summary_of_the_method": "as §1"}, "[12]": {"assay": "Induction in caspase-mediated apoptosis in human NB-4 cells assessed as late apoptotic cells at 25 uM incubated for 24 hrs in presence of Z-VAD-FMK by Annexin V-FITC/propidium iodide staining based flow cytometry analysis (reference value: 1.15%)", "assay_type": "functional"}}}
{"compound": "C=CC(=O)N1C(=O)CC(c2ccc(F)cc2)Sc2ccccc21", "note": "(configuration not stated)", "values": [{"measurement": "Activity", "setting": "[1]", "value": 74, "unit": "%"}, {"measurement": "Activity", "setting": "[2]", "value": 0.332, "unit": "%"}, {"measurement": "Activity", "setting": "[3]", "value": 1.32, "unit": "%"}, {"measurement": "Activity", "setting": "[4]", "value": 1.52, "unit": "%"}, {"measurement": "viability at 25 µM", "setting": "[5]", "value": 81.8, "unit": "%"}, {"measurement": "viability at 12.5 µM", "setting": "[6]", "value": 77, "unit": "%"}, {"measurement": "viability at 50 µM", "setting": "[7]", "value": 14.2, "unit": "%"}, {"measurement": "viability at 24 h, up to 50 µM", "setting": "[8]", "value": "> 80", "unit": "%"}, {"measurement": "Activity", "setting": "[9]", "value": 2.74, "unit": "%"}, {"measurement": "IC50", "setting": "[10]", "value": 75.6, "unit": "µM"}, {"measurement": "viability at 24 h, up to 50 µM", "setting": "[11]", "value": "> 80", "unit": "%"}, {"measurement": "Activity", "setting": "[12]", "value": 11.2, "unit": "%"}]}
